Calls of active or inactive are those of the source. The rule behind the calls is not given here.
What was measured:
[1] = Inhibition of osteoclastogenesis in human […] CD14+ pre-osteoclasts assessed as blocked of osteoclast differentiation in presence of M-CSF and RANKL at 10 uM measured after 11 days by TRAP staining method relative to control; type: functional; conditions: 264 h, time 11 day
Outline: (§1)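 Human CD14+ cells came from donor PBMCs by Ficoll centrifugation (500g, 25 min) and CD14 microbead MACS selection. They were seeded at 45 x 10^4 cells/well in α-MEM, 10% FCS, 25 ng/ml hM-CSF. From day 3, medium with 25 ng/ml hM-CSF and 100 ng/ml hRANKL ± compound was changed twice weekly; about 11 days. TRAP-stained multinucleated cells were counted, as % vs RANKL positive control. Monocyte lots differed between series.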

[2] = Inhibition of osteoclastogenesis in human bone marrow derived CD14+ pre-osteoclasts assessed as blocked of osteoclast differentiation in presence of M-CSF and RANKL at 1 uM measured after 11 days by TRAP staining method relative to control; type: functional; conditions: 264 h, time 11 day; outline: as §1
[3] = Inhibition of osteoclastogenesis in human bone marrow derived CD14+ pre-osteoclasts assessed as blocked of osteoclast differentiation in presence of M-CSF and RANKL at 5 uM measured after 11 days by TRAP staining method relative to control; type: functional; conditions: 264 h, time 11 day; outline: as §1
[4] = Cytotoxicity against human bone marrow derived CD14+ pre-osteoclasts upto 10 uM; type: tissue-based; conditions: osteoclast
Monocyte [5] = assay: Effect on p38 expression in human M-CSF treated human bone marrow derived CD14+ monocytes at 10 uM preincubated for 4 hrs followed by IL-6 stimulation and measured after 15 mins by Western blot assay; type: functional, tissue-based; conditions: time 4.25 hrs
Outline: (§2)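 Human CD14+ monocytes were cultured 3 days with 25 ng/ml M-CSF. They were then treated with vehicle or 10 µM compound for 4 h without FBS and M-CSF, and stimulated with IL-6 (25 ng/mL) for 15 min. Equal-protein lysates were run on SDS-PAGE and transferred to PVDF. Blots were probed overnight at 4°C with primary antibodies, with fluorescent secondary detection.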

Monocyte [6] = assay: Inhibition of osteoclastogenesis in human bone marrow derived CD14+ monocytes assessed as decrease in RANKL-induced NFATc1 mRNA expression at 1 to 10 uM measured after 4 days by qRT-PCR method; type: functional; conditions: dose 1-10 µM, time 4.0 day
Outline: (§3)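 CD14+ cells were seeded and, from day 3, treated with 25 ng/ml hM-CSF and 100 ng/ml hRANKL ± compound for 4 days. Target mRNA was measured by qRT-PCR, normalized to GAPDH, with comparative Ct quantification. Each assay was performed in triplicate.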

[7] = biological target: Signal transducer and activator of transcription 3 (Homo sapiens) (UniProt P40763); assay: Inhibition of STAT3 phosphorylation at Ser-727 in human M-CSF treated human bone marrow derived CD14+ monocytes at 10 uM preincubated for 4 hrs followed by IL-6 stimulation and measured after 15 mins by Western blot assay; conditions: Monocyte, time 4.25 hrs; outline: as §2
Chain of Signal transducer and activator of transcription 3 (Homo sapiens) (P40763 whole entry): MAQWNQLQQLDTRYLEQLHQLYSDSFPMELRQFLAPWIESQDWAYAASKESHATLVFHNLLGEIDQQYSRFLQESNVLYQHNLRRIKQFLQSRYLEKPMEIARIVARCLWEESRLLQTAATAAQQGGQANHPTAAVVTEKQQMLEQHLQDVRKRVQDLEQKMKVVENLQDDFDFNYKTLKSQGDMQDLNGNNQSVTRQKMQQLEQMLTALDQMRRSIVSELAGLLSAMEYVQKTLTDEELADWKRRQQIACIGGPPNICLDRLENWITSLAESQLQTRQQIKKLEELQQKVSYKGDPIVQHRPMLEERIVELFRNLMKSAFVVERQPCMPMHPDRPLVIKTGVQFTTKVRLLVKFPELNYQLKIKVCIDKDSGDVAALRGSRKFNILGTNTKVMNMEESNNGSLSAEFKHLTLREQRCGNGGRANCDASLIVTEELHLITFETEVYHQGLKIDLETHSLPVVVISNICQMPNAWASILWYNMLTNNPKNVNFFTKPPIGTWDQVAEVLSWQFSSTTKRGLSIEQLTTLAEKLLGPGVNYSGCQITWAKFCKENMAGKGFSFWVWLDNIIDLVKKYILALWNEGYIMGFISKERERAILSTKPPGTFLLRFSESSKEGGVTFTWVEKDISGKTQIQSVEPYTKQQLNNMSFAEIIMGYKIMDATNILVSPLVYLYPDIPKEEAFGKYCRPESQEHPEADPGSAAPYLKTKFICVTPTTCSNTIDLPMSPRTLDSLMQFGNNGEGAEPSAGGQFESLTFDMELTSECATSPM

Monocyte [8] = assay: Effect on ERK phosphorylation in human M-CSF treated human bone marrow derived CD14+ monocytes at 10 uM preincubated for 4 hrs followed by IL-6 stimulation and measured after 15 mins by Western blot assay; conditions: time 4.25 hrs; outline: as §2
[9] = biological target: MAP kinase p38 (Homo sapiens) (UniProt O15264+Q15759+Q16539+P53778); assay: Effect on p38 phosphorylation in human M-CSF treated human bone marrow derived CD14+ monocytes at 10 uM preincubated for 4 hrs followed by IL-6 stimulation and measured after 15 mins by Western blot assay; conditions: Monocyte, time 4.25 hrs; outline: as §2
Monocyte [10] = assay: Inhibition of osteoclastogenesis in human bone marrow derived CD14+ monocytes assessed as decrease in RANKL-induced Cathepsin K mRNA expression at 1 to 10 uM measured after 4 days by qRT-PCR method; type: functional; conditions: dose 1-10 µM, time 4.0 day; outline: as §3
Monocyte [11] = assay: Effect on ERK expression in human M-CSF treated human bone marrow derived CD14+ monocytes at 10 uM preincubated for 4 hrs followed by IL-6 stimulation and measured after 15 mins by Western blot assay; type: functional; conditions: time 4.25 hrs; outline: as §2
Monocyte [12] = assay: Inhibition of osteoclastogenesis in human bone marrow derived CD14+ monocytes assessed as decrease in RANKL-induced TRAP mRNA expression at 1 to 10 uM measured after 4 days by qRT-PCR method; type: functional; conditions: dose 1-10 µM, time 4.0 day; outline: as §3

| Compound | inhibition at 10 µM [1] [%] | inhibition at 1 µM [2] [%] | inhibition at 5 µM [3] [%] | also measured |
| --- | --- | --- | --- | --- |
| COc1ccc(S(=O)(=O)/N=C(\CC2CCCCC2)N(C(C)C)C2CCOCC2)cc1 | 39 | -14 | 28 |  |
| CC(C)S(=O)(=O)/N=C(\CC1CCCCC1)N1[C@H](C)CCC[C@@H]1C | 12.6 | 1.6 |  |  |
| COc1ccc(S(=O)(=O)/N=C(\CC2CCCCC2)N(C(C)C)C2CCCC2)cc1 | 99 | -86 | 26 |  |
| COc1ccc(S(=O)(=O)/N=C(\CC2CCCCC2)N(C(C)C)C2CCSCC2)cc1 | 93 | -10 | 53 |  |
| C[C@@H]1CCC[C@H](C)N1/C(CC1CCCCC1)=N/S(=O)(=O)c1ccccc1 | 97.9 | 3.3 |  |  |
| Cc1ccc(S(=O)(=O)/N=C(\C2CCCCC2)N2[C@H](C)CCC[C@@H]2C)cc1 | 24.1 | 22.8 |  |  |
| COc1ccc(S(=O)(=O)/N=C(\CC2CCCCC2)N(C(C)C)C2CCCCCCC2)cc1 | 100 | 5 | 88 | Activity [4]: Toxic |
| C[C@@H]1CCC[C@H](C)N1/C(CC1CCCCC1)=N/S(=O)(=O)C(F)(F)F | 96.1 | -1.1 |  |  |
| Cc1ccc(S(=O)(=O)/N=C2\CCCCN2C(C)C)cc1 | 6.1 | 27.9 |  |  |
| Cc1ccc(S(=O)(=O)/N=C(\CC2CCCCC2)N2[C@H](C)CCC[C@@H]2C)cc1 | 97.9 | 35 | 72 | Activity (Monocyte [5]): inactive; inhibition (Monocyte [6]): Active; inhibition [7]: Active; Activity (Monocyte [8]): inactive; Activity [9]: inactive; inhibition (Monocyte [10]): Active; Activity (Monocyte [11]): inactive; inhibition (Monocyte [12]): Active |
| Cc1ccc(S(=O)(=O)/N=C(\C=C2CCCCC2)N2[C@H](C)CCC[C@@H]2C)cc1 | 23.3 | 25.5 |  |  |
| C[C@@H]1CCC[C@H](C)N1/C(CC1CCCCC1)=N/S(=O)(=O)C[C@@]12CCC(CC1=O)C2(C)C | 57.5 | -1.5 |  |  |
| C[C@@H]1CCC[C@H](C)N1/C(CC1CCCCC1)=N/S(=O)(=O)N(C)C | 68.4 | 11.8 |  |  |
| COc1ccc(S(=O)(=O)/N=C(\CC2CCCCC2)N2[C@H](C)CCC[C@@H]2C)cc1 | 98 |  | 62 |  |
| COc1ccc(S(=O)(=O)/N=C(\CC2CCCCC2)N(C(C)C)C2CCCCCC2)cc1 | 99 | -6 | 74 |  |
| CCCCC1CCCN(C(C)C)/C1=N/S(=O)(=O)c1ccc(C)cc1 (centres undefined) | 80.6 | 31.9 |  |  |
| Cc1ccc(S(=O)(=O)/N=C(\CC2CCCC2)N2[C@H](C)CCC[C@@H]2C)cc1 | 91.5 | 32.7 |  |  |
| C[C@@H]1CCC[C@H](C)N1/C(CC1CCCCC1)=N/S(=O)(=O)c1cccnc1 | 56.1 | -23.6 |  |  |
| CCCCC/C(=N\S(=O)(=O)c1ccc(C)cc1)N1[C@H](C)CCC[C@@H]1C | 99.8 | 20.9 |  |  |
| Cc1ccc(S(=O)(=O)/N=C2\CCCCCN2C(C)C)cc1 | 39.3 | 27.1 |  |  |
| CCCCC1CCCCN(C(C)C)/C1=N/S(=O)(=O)c1ccc(C)cc1 (centres undefined) | 90.1 | 12.1 |  |  |
| C[C@@H]1CCC[C@H](C)N1/C(CC1CCCCC1)=N/S(=O)(=O)c1ccccn1 | 44.9 | -20.2 |  |  |
| Cc1ccc(S(=O)(=O)/N=C(\CC2CCCCC2)N2CCCC3CCCCC32)cc1 (centres undefined) | 78.9 | 33.1 |  |  |
| COc1ccc(S(=O)(=O)/N=C(\CC2CCCCC2)N2CCCCCC2)cc1 | 88 | -30 | 49 |  |

— ChEMBL document CHEMBL4732081, “Development of prohibitin ligands against osteoporosis” (Eur J Med Chem, 2021)
